Published values gathered from unrelated publications.
Each line is one published result; the experiments were not run side by side.
Oprm1: Mu-type opioid receptor (Oprm1, Rattus norvegicus, UniProt P33535)
ENO1: ENO1 (Candida albicans, UniProt P30575)
Prolyl endopeptidase: Prolyl endopeptidase (Mus musculus, UniProt Q9QUR6)
Sialidase-3: Sialidase-3 (Homo sapiens, UniProt Q9UQ49)

C/C=C1/CN2CC[C@]34C(=C(C(=O)OC)[C@H]1C[C@H]23)Nc1ccc(Br)cc14
Ki (Oprm1; ligand displacement; radioligand; cell membranes): 658 nM

O=Nc1c(O)[nH]c(=O)[nH]c1=O
IC50 (ENO1; enzyme activity; inhibitor; absorbance): > 50 µM

COc1cc2c(cc1OC)CN(CCc1ccc(NC(=O)c3cccc4c(=O)c5cccc(OC)c5[nH]c34)cc1)CC2
Ki (D(4) dopamine receptor (DRD4, Homo sapiens, UniProt P21917); cell-free assay): > 10000 nM

CN1C(=O)CN=C(c2ccccc2F)c2cc([N+](=O)[O-])ccc21
IC50 (Aldo-keto reductase family 1 member C2 (AKR1C2, Homo sapiens, UniProt P52895); enzyme activity; inhibitor): 1.6 µM

C/C=C1/CN2CC[C@]34C(=C(C(=O)OC)[C@H]1C[C@H]23)Nc1ccc(I)cc14
Ki (Oprm1; ligand displacement; radioligand; cell membranes): 388 nM

COc1c2c(cc3c1-c1c(cc4c(c1OC)OCO4)C[C@H](C)[C@H](C)C3)OCO2
IC50 (Prolyl endopeptidase; enzyme activity; inhibitor; fluorescence): > 100 µM

CC(C)(C)CC(=O)N[C@H]1[C@H]([C@H](O)[C@H](O)CO)OC(C(=O)O)=C[C@@H]1O
IC50 (Sialidase-3; enzyme activity; inhibitor): > 500 µM

C=CCc1ccc(O)c(-c2cc(CC=C)ccc2O)c1
IC50 (Prolyl endopeptidase; enzyme activity; inhibitor; fluorescence): > 100 µM

O=C1CCCN1CP(=O)(O)O
IC50 (ENO1; enzyme activity; inhibitor; absorbance): > 50 µM

CCCCNC(=O)N[C@H]1[C@H]([C@H](O)[C@H](O)CO)OC(C(=O)O)=C[C@@H]1O
IC50 (Sialidase-3; enzyme activity; inhibitor): > 500 µM
